In ChEMBL document CHEMBL5653631, “A Potent and Selective ULK1 Inhibitor Suppresses Autophagy and Sensitizes Cancer Cells to Nutrient Stress” (iScience, 2018):
Blank lines part the entries; values can stand above or below the compound they belong to.

Key:
[1] = molecular target: Interleukin-1 receptor-associated kinase 1 (Homo sapiens) (UniProt P51617); test: Inhibition of human recombinant IRAK1 at 500 nM in presence of ATP by radiometric assay relative to control
[2] = molecular target: Serine/threonine-protein kinase MRCK alpha (Homo sapiens) (UniProt Q5VT25); test: Inhibition of human recombinant MRCKa at 500 nM in presence of ATP by radiometric assay relative to control
[3] = molecular target: Homeodomain-interacting protein kinase 2 (Homo sapiens) (UniProt Q9H2X6); test: Inhibition of human recombinant HIPK2 at 500 nM related to control ULK1
Chain of Homeodomain-interacting protein kinase 2 (Homo sapiens) (Q9H2X6 whole entry, looked up): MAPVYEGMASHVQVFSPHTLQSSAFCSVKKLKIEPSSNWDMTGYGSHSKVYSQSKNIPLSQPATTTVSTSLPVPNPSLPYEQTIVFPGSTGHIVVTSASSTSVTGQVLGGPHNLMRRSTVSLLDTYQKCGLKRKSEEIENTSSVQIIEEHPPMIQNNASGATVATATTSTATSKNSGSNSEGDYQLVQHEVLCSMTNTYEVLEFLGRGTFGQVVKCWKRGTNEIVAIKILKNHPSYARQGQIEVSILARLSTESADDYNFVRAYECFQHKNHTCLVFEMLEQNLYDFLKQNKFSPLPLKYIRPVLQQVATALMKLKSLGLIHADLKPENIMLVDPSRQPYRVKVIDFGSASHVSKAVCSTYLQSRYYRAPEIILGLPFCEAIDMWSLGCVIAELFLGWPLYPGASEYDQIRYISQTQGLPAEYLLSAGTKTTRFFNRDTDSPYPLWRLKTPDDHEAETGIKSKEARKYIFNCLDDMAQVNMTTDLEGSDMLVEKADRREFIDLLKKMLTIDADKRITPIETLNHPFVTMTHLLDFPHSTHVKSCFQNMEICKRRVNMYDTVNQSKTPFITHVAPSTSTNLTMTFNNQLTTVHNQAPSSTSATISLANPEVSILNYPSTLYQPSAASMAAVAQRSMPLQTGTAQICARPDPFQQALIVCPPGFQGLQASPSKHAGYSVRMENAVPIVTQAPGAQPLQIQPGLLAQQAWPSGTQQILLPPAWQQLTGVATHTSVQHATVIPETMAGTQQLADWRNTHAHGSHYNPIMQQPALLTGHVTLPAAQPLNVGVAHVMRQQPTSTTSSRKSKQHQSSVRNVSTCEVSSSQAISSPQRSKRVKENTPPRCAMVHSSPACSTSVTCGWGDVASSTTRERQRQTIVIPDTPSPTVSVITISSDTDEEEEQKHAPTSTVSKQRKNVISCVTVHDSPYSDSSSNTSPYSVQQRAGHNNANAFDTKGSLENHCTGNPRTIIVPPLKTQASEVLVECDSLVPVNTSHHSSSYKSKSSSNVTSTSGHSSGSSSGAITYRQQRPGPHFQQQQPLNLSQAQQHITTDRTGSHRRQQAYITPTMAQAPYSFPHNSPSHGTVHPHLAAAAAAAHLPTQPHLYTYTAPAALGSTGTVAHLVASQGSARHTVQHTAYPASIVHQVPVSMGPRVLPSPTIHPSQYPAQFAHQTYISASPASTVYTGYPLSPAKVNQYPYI

[4] = molecular target: Serine/threonine-protein kinase 32B (Homo sapiens) (UniProt Q9NY57); test: Inhibition of human recombinant YANK2 at 500 nM related to control ULK1
Chain of Serine/threonine-protein kinase 32B (Homo sapiens) (Q9NY57 whole entry): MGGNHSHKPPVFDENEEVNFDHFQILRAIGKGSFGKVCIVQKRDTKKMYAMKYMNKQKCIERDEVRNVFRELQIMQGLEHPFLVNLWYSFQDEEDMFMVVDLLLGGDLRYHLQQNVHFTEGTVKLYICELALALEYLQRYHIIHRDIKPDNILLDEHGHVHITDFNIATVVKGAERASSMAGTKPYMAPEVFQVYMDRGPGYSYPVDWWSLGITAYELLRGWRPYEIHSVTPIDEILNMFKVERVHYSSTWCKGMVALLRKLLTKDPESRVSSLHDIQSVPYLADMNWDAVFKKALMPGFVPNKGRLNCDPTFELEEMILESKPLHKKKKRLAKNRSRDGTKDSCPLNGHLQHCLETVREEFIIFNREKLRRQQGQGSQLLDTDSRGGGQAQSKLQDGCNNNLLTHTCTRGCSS

[5] = molecular target: Tau-tubulin kinase 1 (Homo sapiens) (UniProt Q5TCY1); test: Inhibition of human recombinant TTBK1 at 500 nM in presence of ATP by radiometric assay relative to control
Chain of Tau-tubulin kinase 1 (Homo sapiens) (Q5TCY1 whole entry): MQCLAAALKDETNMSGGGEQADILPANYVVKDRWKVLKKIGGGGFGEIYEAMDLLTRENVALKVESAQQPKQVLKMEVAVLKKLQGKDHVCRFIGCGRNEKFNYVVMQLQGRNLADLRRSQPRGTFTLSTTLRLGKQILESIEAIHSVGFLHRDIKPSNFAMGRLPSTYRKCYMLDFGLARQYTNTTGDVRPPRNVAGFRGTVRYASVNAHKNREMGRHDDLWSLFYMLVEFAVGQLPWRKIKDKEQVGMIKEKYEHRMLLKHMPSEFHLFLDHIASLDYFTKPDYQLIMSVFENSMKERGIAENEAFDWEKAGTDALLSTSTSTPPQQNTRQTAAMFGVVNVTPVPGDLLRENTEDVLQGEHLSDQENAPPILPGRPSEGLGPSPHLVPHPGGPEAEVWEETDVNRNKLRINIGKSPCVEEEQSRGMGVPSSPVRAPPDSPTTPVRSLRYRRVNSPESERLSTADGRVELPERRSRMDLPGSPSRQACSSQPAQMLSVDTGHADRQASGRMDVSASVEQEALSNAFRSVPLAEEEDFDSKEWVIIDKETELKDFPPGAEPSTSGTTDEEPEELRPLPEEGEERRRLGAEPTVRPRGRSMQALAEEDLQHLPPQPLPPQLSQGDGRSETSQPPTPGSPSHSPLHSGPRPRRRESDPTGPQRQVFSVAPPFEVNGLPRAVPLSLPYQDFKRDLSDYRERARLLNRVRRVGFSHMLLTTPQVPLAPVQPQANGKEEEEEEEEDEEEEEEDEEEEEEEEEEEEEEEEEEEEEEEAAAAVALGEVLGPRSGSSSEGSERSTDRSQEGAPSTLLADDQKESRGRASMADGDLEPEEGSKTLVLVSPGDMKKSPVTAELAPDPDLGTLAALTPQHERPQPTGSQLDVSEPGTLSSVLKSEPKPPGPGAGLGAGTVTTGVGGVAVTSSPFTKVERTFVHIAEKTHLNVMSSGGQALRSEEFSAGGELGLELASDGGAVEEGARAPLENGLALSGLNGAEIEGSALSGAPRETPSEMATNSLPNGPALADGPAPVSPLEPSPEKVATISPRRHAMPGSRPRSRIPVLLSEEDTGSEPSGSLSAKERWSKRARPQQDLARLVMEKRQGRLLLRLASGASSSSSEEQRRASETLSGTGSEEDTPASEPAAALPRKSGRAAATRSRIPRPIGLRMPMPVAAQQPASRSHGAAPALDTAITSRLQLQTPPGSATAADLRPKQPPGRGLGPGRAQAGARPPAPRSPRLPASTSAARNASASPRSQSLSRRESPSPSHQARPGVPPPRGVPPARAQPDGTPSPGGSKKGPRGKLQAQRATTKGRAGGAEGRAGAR

[6] = molecular target: Homeodomain-interacting protein kinase 2 (Homo sapiens) (UniProt Q9H2X6); test: Inhibition of human recombinant HIPK2 at 40 nM related to control ULK1
[7] = molecular target: SRSF protein kinase 1 (Homo sapiens) (UniProt Q96SB4); test: Inhibition of human recombinant SRPK1 at 40 nM in presence of ATP by radiometric assay relative to control
Chain of SRSF protein kinase 1 (Homo sapiens) (Q96SB4 whole entry): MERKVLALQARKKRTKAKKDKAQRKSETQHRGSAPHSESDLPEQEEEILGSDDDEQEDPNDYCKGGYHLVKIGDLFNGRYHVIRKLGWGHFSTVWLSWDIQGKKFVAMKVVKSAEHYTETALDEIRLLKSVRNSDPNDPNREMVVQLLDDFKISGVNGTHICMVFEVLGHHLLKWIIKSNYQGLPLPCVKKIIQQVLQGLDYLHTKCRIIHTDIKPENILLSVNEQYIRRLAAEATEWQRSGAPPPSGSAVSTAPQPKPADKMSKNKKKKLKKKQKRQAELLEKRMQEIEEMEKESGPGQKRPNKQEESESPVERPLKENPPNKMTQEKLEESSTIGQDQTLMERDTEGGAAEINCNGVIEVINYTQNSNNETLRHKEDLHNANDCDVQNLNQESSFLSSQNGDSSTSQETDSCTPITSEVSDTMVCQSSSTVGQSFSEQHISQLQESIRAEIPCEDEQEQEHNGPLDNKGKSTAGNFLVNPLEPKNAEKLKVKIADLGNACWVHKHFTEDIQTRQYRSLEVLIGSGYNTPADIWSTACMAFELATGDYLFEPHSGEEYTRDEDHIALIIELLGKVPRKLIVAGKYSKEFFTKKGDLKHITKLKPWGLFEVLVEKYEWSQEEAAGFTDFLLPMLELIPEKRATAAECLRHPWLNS

U2OS = test: Inhibition of autophagy in human U2OS cells assessed as BafA1-induced LC3B-II accumulation preincubated with compound for 3 hrs followed by BafA1 induction and measured after 1.5 hr under starvation condition by immunoblotting analysis; type: functional, cell-based; conditions: dose <= 5.0 µM, time 4.5 hrs
In short: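 U2OS cells kept 3 hr in full growth medium or HBSS-based starvation medium with or without inhibitor; BafA1-induced LC3B-II accumulation quantified by immunoblotting against β-actin.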

[8] = molecular target: Dual specificity mitogen-activated protein kinase kinase 1 (Homo sapiens) (UniProt Q02750); test: Inhibition of human recombinant MAP2K1 at 40 nM related to control ULK1
Chain of Dual specificity mitogen-activated protein kinase kinase 1 (Homo sapiens) (Q02750 whole entry): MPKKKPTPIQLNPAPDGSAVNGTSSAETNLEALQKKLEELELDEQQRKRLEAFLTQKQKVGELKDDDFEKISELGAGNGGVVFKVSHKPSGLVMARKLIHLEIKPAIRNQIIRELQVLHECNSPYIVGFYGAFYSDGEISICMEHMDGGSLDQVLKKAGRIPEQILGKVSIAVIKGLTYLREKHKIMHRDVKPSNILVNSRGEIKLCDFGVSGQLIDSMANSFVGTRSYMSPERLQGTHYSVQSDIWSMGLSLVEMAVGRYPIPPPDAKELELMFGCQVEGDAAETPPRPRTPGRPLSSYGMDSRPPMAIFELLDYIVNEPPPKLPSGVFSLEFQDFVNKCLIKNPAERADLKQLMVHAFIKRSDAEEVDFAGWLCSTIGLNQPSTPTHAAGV

[9] = molecular target: Tyrosine-protein kinase Lck (Homo sapiens) (UniProt P06239); test: Inhibition of human recombinant LCK at 40 nM in presence of ATP by radiometric assay relative to control
[10] = molecular target: Tyrosine-protein kinase SYK (Homo sapiens) (UniProt P43405); test: Inhibition of human recombinant SYK at 15 nM in presence of ATP by radiometric assay relative to control
[11] = molecular target: T1, Activin receptor type-1B (Homo sapiens) (UniProt P36896); test: Inhibition of human recombinant ALK4 at 15 nM related to control ULK1
T1 sequence (whole entry): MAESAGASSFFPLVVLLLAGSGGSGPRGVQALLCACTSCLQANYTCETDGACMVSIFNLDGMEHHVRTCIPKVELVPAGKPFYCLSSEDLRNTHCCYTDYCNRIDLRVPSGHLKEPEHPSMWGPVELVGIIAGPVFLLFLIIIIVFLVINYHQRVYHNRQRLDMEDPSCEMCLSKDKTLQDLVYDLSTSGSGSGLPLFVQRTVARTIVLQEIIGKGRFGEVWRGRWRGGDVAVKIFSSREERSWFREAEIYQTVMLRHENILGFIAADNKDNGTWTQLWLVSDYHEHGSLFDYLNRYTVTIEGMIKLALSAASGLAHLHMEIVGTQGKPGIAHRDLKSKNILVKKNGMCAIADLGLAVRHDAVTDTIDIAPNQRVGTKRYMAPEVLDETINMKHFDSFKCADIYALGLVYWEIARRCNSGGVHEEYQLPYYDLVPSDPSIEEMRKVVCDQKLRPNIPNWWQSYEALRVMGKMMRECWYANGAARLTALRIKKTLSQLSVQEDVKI
In short: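 Panel of 327 recombinant human kinases, each assayed in vitro by radiometric activity assay in duplicate at a single inhibitor concentration per compound, chosen with reference to its ULK1 inhibition. Activity remaining was expressed as percent of vehicle control, and percent inhibition was calculated as 100 minus percent activity remaining.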

[12] = molecular target: T2, Serine/threonine-protein kinase D3 (Homo sapiens) (UniProt O94806); test: Inhibition of human recombinant PKD3 at 15 nM related to control ULK1
T2 sequence (whole entry): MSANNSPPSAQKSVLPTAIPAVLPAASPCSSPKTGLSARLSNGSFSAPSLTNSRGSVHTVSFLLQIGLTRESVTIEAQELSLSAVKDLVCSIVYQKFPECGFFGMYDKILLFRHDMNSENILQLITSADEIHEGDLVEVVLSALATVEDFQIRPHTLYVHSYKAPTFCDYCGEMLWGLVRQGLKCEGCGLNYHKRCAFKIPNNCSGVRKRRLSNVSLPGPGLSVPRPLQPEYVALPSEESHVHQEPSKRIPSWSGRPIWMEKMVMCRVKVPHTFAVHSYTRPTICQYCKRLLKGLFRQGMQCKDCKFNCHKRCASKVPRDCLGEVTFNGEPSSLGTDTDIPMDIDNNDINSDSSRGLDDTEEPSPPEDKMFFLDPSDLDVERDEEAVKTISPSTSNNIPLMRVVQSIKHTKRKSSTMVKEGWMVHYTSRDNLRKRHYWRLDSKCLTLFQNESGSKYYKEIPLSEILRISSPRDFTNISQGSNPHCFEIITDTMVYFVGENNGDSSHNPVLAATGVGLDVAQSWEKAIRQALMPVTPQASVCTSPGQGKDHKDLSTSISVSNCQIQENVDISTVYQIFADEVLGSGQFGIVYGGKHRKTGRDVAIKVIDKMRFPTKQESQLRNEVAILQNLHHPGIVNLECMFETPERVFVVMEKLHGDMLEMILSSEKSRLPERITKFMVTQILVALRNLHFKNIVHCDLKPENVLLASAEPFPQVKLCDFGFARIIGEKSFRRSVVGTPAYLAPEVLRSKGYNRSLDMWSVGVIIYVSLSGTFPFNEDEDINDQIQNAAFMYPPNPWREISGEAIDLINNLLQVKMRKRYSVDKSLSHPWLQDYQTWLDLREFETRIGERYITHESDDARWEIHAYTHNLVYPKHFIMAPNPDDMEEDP

Chain of Interleukin-1 receptor-associated kinase 1 (Homo sapiens) (P51617 whole entry, looked up): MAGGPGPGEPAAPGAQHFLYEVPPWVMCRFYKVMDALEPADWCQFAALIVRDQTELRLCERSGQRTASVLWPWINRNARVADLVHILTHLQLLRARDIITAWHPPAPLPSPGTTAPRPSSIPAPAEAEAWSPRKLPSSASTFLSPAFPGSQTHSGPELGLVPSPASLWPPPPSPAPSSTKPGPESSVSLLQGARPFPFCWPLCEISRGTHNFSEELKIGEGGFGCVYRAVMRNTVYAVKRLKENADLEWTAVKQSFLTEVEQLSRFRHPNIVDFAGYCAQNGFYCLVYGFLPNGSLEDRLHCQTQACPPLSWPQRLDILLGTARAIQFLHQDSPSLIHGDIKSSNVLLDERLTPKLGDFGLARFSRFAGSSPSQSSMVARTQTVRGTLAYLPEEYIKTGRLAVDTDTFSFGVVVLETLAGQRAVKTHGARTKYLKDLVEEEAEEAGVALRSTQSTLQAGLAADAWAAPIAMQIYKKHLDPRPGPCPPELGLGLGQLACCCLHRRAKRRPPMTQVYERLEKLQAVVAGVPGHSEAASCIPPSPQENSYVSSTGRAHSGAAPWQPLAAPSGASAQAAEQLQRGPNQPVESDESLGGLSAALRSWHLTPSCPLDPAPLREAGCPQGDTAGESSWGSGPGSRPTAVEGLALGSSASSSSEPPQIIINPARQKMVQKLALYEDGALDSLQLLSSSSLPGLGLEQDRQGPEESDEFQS

inhibition [1]: 15%
inhibition [2]: 7%
fold change (FC) [3]: 0
fold change (FC) [4]: 0.03
inhibition [5]: 1%
SMILES: CNC(=O)c1ccccc1Oc1nc(Nc2cc(OC)c(OC)c(OC)c2)ncc1Br

fold change (FC) [6]: 0
inhibition [7]: 10%
fold change (FC) [8]: 0
inhibition [9]: 0%
SMILES: O=C(N[C@@H](C1CC1)C(F)(F)F)c1cc(-c2cnn3cc(-c4ccc(F)cc4)cnc23)cs1
inhibition (U2OS): Dose-Dependent Effect

inhibition [10]: 0%
fold change (FC) [11]: 0.23
fold change (FC) [12]: 0.08
SMILES: CC(C)[C@H](NC(=O)c1cc(-c2cnn3cc(-c4ccc(OCCN5CCCCC5)cc4)cnc23)cs1)C(F)(F)F
